Results reported in ChEMBL document CHEMBL1255335 (Antimicrob Agents Chemother, 2008).
Converted amounts (≈) assume the structure as drawn.

What was measured:
[1] = tested on: Escherichia coli; assay: Antibacterial activity against Escherichia coli DH5alpha expressing Klebsiella pneumoniae beta-lactamase SHV-1 by agar dilution method; format: functional
[2] = tested on: Escherichia coli; assay: Antibacterial activity against Escherichia coli DH5alpha expressing Klebsiella pneumoniae beta-lactamase SHV-72 by agar dilution method; format: functional
[3] = tested on: Escherichia coli; assay: Antibacterial activity against Escherichia coli DH5alpha with deltaampC by agar dilution method; format: functional
[4] = tested on: Klebsiella pneumoniae; assay: Antibacterial activity against Klebsiella pneumoniae INSRA1229 harboring SHV-72 Ile8Phe, Ala146Val, and Lys234Arg mutations by agar dilution method
[5] = tested on: Escherichia coli; assay: Antibacterial activity against Escherichia coli DH5alpha expressing Klebsiella pneumoniae beta-lactamase SHV-1 by agar dilution method in presence of 2 ug/ml clavulanic acid; format: functional
[6] = tested on: Escherichia coli; assay: Antibacterial activity against Escherichia coli DH5alpha expressing Klebsiella pneumoniae beta-lactamase SHV-72 by agar dilution method in presence of 2 ug/ml clavulanic acid; format: functional
[7] = tested on: Escherichia coli; assay: Antibacterial activity against Escherichia coli DH5alpha with deltaampC by agar dilution method in presence of 2 ug/ml clavulanic acid; format: functional
[8] = tested on: Klebsiella pneumoniae; assay: Antibacterial activity against Klebsiella pneumoniae INSRA1229 harboring SHV-72 Ile8Phe, Ala146Val, and Lys234Arg mutations by agar dilution method in presence of 2 ug/ml clavulanic acid; format: functional
[9] = tested on: Escherichia coli; assay: Antibacterial activity against Escherichia coli DH5alpha with deltaampC by agar dilution method in presence of 4 ug/ml Tazobactam; format: functional
[10] = tested on: Escherichia coli; assay: Antibacterial activity against Escherichia coli DH5alpha expressing Klebsiella pneumoniae beta-lactamase SHV-1 by agar dilution method in presence of 4 ug/ml Tazobactam; format: functional
[11] = tested on: Escherichia coli; assay: Antibacterial activity against Escherichia coli DH5alpha expressing Klebsiella pneumoniae beta-lactamase SHV-72 by agar dilution method in presence of 4 ug/ml Tazobactam; format: functional
[12] = tested on: Klebsiella pneumoniae; assay: Antibacterial activity against Klebsiella pneumoniae INSRA1229 harboring SHV-72 Ile8Phe, Ala146Val, and Lys234Arg mutations in presence of 4 ug/ml Tazobactam; format: functional
[13] = substrate: CC1(C)S[C@@H]2[C@H](NC(=O)[C@H](C(=O)O)c3ccsc3)C(=O)N2[C@H]1C(=O)O; assay: (§1) Ratio of Kcat to Km for Klebsiella pneumoniae Beta-Lactamase SHV-1
Method in brief: (§2)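 kcat/Km came from Km and kcat of purified enzyme, which was expressed in E. coli DH5α ΔampC and purified by ion exchange then gel filtration. Both constants were measured by computerized pH-stat microacidimetry, with complete hydrolysis progress curves fitted by nonlinear least-squares regression. Each substrate was run three times.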

[14] = substrate: CCN1CCN(C(=O)N[C@@H](C(=O)N[C@@H]2C(=O)N3[C@@H]2SC(C)(C)[C@@H]3C(=O)O)c2ccccc2)C(=O)C1=O; assay: as §1; method in brief: as §2
[15] = substrate: CC1(C)S[C@@H]2[C@H](NC(=O)Cc3ccccc3)C(=O)N2[C@H]1C(=O)O; assay: as §1; method in brief: as §2
[16] = substrate: CC1(C)S[C@@H]2[C@H](NC(=O)[C@H](C(=O)O)c3ccsc3)C(=O)N2[C@H]1C(=O)O; assay: (§3) Activity of Klebsiella pneumoniae Beta-Lactamase SHV-1
Method in brief: (§4)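 SHV-1 or SHV-72 came from E. coli DH5α ΔampC clones grown 18 h at 37°C. Enzymes were purified by ion exchange then gel filtration, with protein measured by BCA. Km and kcat were measured by pH-stat microacidimetry, fitting complete hydrolysis time courses by nonlinear least squares, three determinations per substrate.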

[17] = substrate: CC1(C)S[C@@H]2[C@H](NC(=O)Cc3ccccc3)C(=O)N2[C@H]1C(=O)O; assay: as §3; method in brief: as §4
[18] = substrate: CC(C)(O/N=C(\C(=O)N[C@@H]1C(=O)N2C(C(=O)[O-])=C(C[n+]3ccccc3)CS[C@H]12)c1csc(N)n1)C(=O)O; assay: (§5) Activity of Klebsiella pneumoniae Beta-Lactamase SHV-72; method in brief: as §4
[19] = substrate: CC1(C)S[C@@H]2[C@H](NC(=O)[C@H](N)c3ccc(O)cc3)C(=O)N2[C@H]1C(=O)O; assay: as §5; method in brief: as §4
[20] = substrate: CC1(C)S[C@@H]2[C@H](NC(=O)[C@H](C(=O)O)c3ccsc3)C(=O)N2[C@H]1C(=O)O; assay: as §5; method in brief: as §4
[21] = substrate: CCN1CCN(C(=O)N[C@@H](C(=O)N[C@@H]2C(=O)N3[C@@H]2SC(C)(C)[C@@H]3C(=O)O)c2ccccc2)C(=O)C1=O; assay: as §5; method in brief: as §4
[22] = substrate: CC1(C)S[C@@H]2[C@H](NC(=O)Cc3ccccc3)C(=O)N2[C@H]1C(=O)O; assay: as §5; method in brief: as §4
[23] = substrate: CC(=O)OCC1=C(C(=O)O)N2C(=O)[C@@H](NC(=O)Cc3cccs3)[C@H]2SC1; assay: as §5; method in brief: as §4
[24] = substrate: CO/N=C(\C(=O)N[C@@H]1C(=O)N2C(C(=O)O)=C(COC(C)=O)CS[C@H]12)c1csc(N)n1; assay: as §5; method in brief: as §4
[25] = substrate: CC1(C)S[C@@H]2[C@H](NC(=O)[C@H](N)c3ccc(O)cc3)C(=O)N2[C@H]1C(=O)O; assay: (§6) Ratio of Kcat to Km for Klebsiella pneumoniae Beta-Lactamase SHV-72; method in brief: as §2
[26] = substrate: CC1(C)S[C@@H]2[C@H](NC(=O)[C@H](C(=O)O)c3ccsc3)C(=O)N2[C@H]1C(=O)O; assay: as §6; method in brief: as §2
[27] = substrate: CCN1CCN(C(=O)N[C@@H](C(=O)N[C@@H]2C(=O)N3[C@@H]2SC(C)(C)[C@@H]3C(=O)O)c2ccccc2)C(=O)C1=O; assay: as §6; method in brief: as §2
[28] = substrate: CC1(C)S[C@@H]2[C@H](NC(=O)Cc3ccccc3)C(=O)N2[C@H]1C(=O)O; assay: as §6; method in brief: as §2
[29] = substrate: CC(=O)OCC1=C(C(=O)O)N2C(=O)[C@@H](NC(=O)Cc3cccs3)[C@H]2SC1; assay: as §6; method in brief: as §2
[30] = Escherichia coli, DH5alpha, read-out: MIC

Molecule	MIC [1] [µg/mL]	MIC [2, 30] [µg/mL]	MIC [3] [µg/mL]	MIC [4] [µg/mL]	also measured
CO/N=C(\C(=O)N[C@@H]1C(=O)N2C(C(=O)[O-])=C(C[N+]3(C)CCCC3)CS[C@H]12)c1csc(N)n1	0.03 (≈ 0.0624 µM)	0.03 (≈ 0.0624 µM)	0.03 (≈ 0.0624 µM)	0.03 (≈ 0.0624 µM)	–
CC1(C)S[C@@H]2[C@H](/N=C/N3CCCCCC3)C(=O)N2[C@H]1C(=O)O [AMDINOCILLIN]	0.5 (≈ 1.54 µM)	0.25 (≈ 0.768 µM)	0.125 (≈ 0.384 µM)	0.25 (≈ 0.768 µM)	–
CC1(C)S[C@@H]2[C@H](NC(=O)[C@H](N)c3ccc(O)cc3)C(=O)N2[C@H]1C(=O)O [AMOXICILLIN]	2050 (≈ 5600 µM)	512 (≈ 1400 µM)	8 (≈ 21.9 µM)	2050 (≈ 5600 µM)	MIC [5]: 8 µM; MIC [6]: 64 µM; MIC [7]: 8 µM; MIC [8]: 64 µM
CCN1CCN(C(=O)N[C@@H](C(=O)N[C@@H]2C(=O)N3C(C(=O)O)=C(CSc4nnnn4C)CS[C@H]23)c2ccc(O)cc2)C(=O)C1=O [CEFOPERAZONE]	4 (≈ 6.2 µM)	≤ 0.25	≤ 0.25	2 (≈ 3.1 µM)	–
CO/N=C(\C(=O)N[C@@H]1C(=O)N2C(C(=O)O)=C(COC(C)=O)CS[C@H]12)c1csc(N)n1 [CEFOTAXIME]	0.06 (≈ 0.132 µM)	0.06 (≈ 0.132 µM)	0.06 (≈ 0.132 µM)	0.125 (≈ 0.274 µM)	MIC [5]: 0.06 µg/mL; MIC [6]: 0.06 µg/mL; MIC [7]: 0.06 µg/mL; MIC [8]: 0.06 µg/mL
CO[C@@]1(NC(=O)Cc2cccs2)C(=O)N2C(C(=O)O)=C(COC(N)=O)CS[C@@H]21 [CEFOXITIN]	8 (≈ 18.7 µM)	8 (≈ 18.7 µM)	4 (≈ 9.36 µM)	4 (≈ 9.36 µM)	–
CC(C)(O/N=C(\C(=O)N[C@@H]1C(=O)N2C(C(=O)[O-])=C(C[n+]3ccccc3)CS[C@H]12)c1csc(N)n1)C(=O)O [CEFTAZIDIME]	0.5 (≈ 0.915 µM)	0.25 (≈ 0.457 µM)	0.25 (≈ 0.457 µM)	–	MIC [5]: 0.25 µg/mL; MIC [6]: 0.25 µg/mL; MIC [7]: 0.125 µg/mL
CO/N=C(\C(=O)N[C@@H]1C(=O)N2C(C(=O)O)=C(CSc3nc(=O)c(O)nn3C)CS[C@H]12)c1csc(N)n1 [CEFTRIAXONE]	0.03 (≈ 0.0541 µM)	0.03 (≈ 0.0541 µM)	0.03 (≈ 0.0541 µM)	0.03 (≈ 0.0541 µM)	MIC [5]: 0.03 µg/mL; MIC [2]: 0.03 µg/mL (≈ 0.0541 µM); MIC [7]: 0.06 µg/mL; MIC [8]: ≤ 0.015 µg/mL
CO/N=C(\C(=O)N[C@@H]1C(=O)N2C(C(=O)O)=C(COC(N)=O)CS[C@H]12)c1ccco1 [CEFUROXIME]	4 (≈ 9.43 µM)	8 (≈ 18.9 µM)	4 (≈ 9.43 µM)	2 (≈ 4.71 µM)	–
CC(=O)OCC1=C(C(=O)O)N2C(=O)[C@@H](NC(=O)Cc3cccs3)[C@H]2SC1 [CEPHALOTHIN]	16 (≈ 40.4 µM)	4 (≈ 10.1 µM)	8 (≈ 20.2 µM)	8 (≈ 20.2 µM)	–
O=C(O)c1cn(C2CC2)c2cc(N3CCNCC3)c(F)cc2c1=O [CIPROFLOXACIN]	≤ 0.125	≤ 0.125	≤ 0.125	≤ 0.125	–
C[C@@H](O)[C@H]1C(=O)N2C(C(=O)O)=C(SCCNC=N)C[C@H]12 [IMIPENEM ANHYDROUS]	–	–	–	0.125 (≈ 0.418 µM)	–
CCN1CCN(C(=O)N[C@@H](C(=O)N[C@@H]2C(=O)N3[C@@H]2SC(C)(C)[C@@H]3C(=O)O)c2ccccc2)C(=O)C1=O [PIPERACILLIN]	64 (≈ 124 µM)	4 (≈ 7.73 µM)	2 (≈ 3.86 µM)	32 (≈ 61.8 µM)	MIC [9]: 2 µM; MIC [10]: 2 µM; MIC [11]: 2 µM; MIC [12]: 2 µM
CC1(C)S[C@@H]2[C@H](NC(=O)[C@H](C(=O)O)c3ccsc3)C(=O)N2[C@H]1C(=O)O [TICARCILLIN]	1020 (≈ 2660 µM)	8 (≈ 20.8 µM)	4 (≈ 10.4 µM)	512 (≈ 1330 µM)	–
COc1cc(Cc2cnc(N)nc2N)cc(OC)c1OC [TRIMETHOPRIM]	≤ 0.125	≤ 0.125	≤ 0.125	0.5 (≈ 1.72 µM)	–
GENTAMICIN	0.25	–	< 0.125	–	MIC [2]: 0.25 µg/mL
Beta-lactamase SHV-1 (Klebsiella pneumoniae), P0AD64 (protein) MRYIRLCIISLLATLPLAVHASPQPLEQIKLSESQLSGRVGMIEMDLASGRTLTAWRADERFPMMSTFKVVLCGAVLARVDAGDEQLERKIHYRQQDLVDYSPVSEKHLADGMTVGELCAAAITMSDNSAANLLLATVGGPAGLTAFLRQIGDNVTRLDRWETELNEALPGDARDTTTPASMAATLRKLLTSQRLSARSQRQLLQWMVDDRVAGPLIRSVLPAGWFIADKTGAGERGARGIVALLGPNNKAERIVVIYLRDTPASMAERNQQIAGIGAALIEHWQR	–	–	–	–	kcat/Km [13]: 2e+07 M⁻¹ s⁻¹; kcat/Km [14]: 6.21e+07 M⁻¹ s⁻¹; kcat/Km [15]: 8.42e+07 M⁻¹ s⁻¹; Km [16]: 11 µM; kcat [17]: 1940 s⁻¹
Beta-lactamase SHV-72 (Klebsiella pneumoniae), A0ZX81 (protein) MRYFRLCIISLLATLPLAVHASPQPLEQIKLSESQLSGRVGMIEMDLASGRTLTAWRADERFPMMSTFKVVLCGAVLARVDAGDEQLERKIHYRQQDLVDYSPVSEKHLADGMTVGELCAAAITMSDNSAANLLLATVGGPVGLTAFLRQIGDNVTRLDRWETELNEALPGDARDTTTPASMAATLRKLLTSQRLSARSQRQLLQWMVDDRVAGPLIRSVLPAGWFIADRTGAGERGARGIVALLGPNNKAERIVVIYLRDTPASMAERNQQIAGIGAALIEHWQR	–	–	–	–	kcat [18]: < 0.1 s⁻¹; Km [19]: 26 µM; kcat [19]: 5880 s⁻¹; Km [20]: 36 µM; kcat [20]: 1280 s⁻¹; Km [21]: 43 µM; kcat [21]: 1920 s⁻¹; Km [22]: 19 µM; kcat [22]: 5440 s⁻¹; Km [23]: 141 µM; kcat [23]: 38 s⁻¹; kcat [24]: < 0.1 s⁻¹; kcat/Km [25]: 2.26e+08 M⁻¹ s⁻¹; kcat/Km [26]: 3.55e+07 M⁻¹ s⁻¹; kcat/Km [27]: 4.46e+07 M⁻¹ s⁻¹; kcat/Km [28]: 2.86e+08 M⁻¹ s⁻¹; kcat/Km [29]: 300000 M⁻¹ s⁻¹
